Tests used:
Assay type in all cases: functional
[1] = test system: Mus musculus; assay: Anti-fighting potency against foot shock induced fighting behavior in mice expressed as % inhibition at 25 mg/kg peroral administration; conditions: route oral
[2] = test system: Mus musculus; assay: Anti-morphine activity against morphine-induced Straub''s tail reaction in mice expressed as % inhibition at 25 mg/kg peroral administration; conditions: route oral
Procedure, shortened: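 Six mice per group received test compounds orally 1 h before morphine (20 mg/kg ip). Straub's tail reaction was scored as the index of morphine's CNS stimulant action.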

[3] = test system: Mus musculus; assay: Anti-morphine activity against the morphine-induced Straub's tail reaction in mice on peroral administration; conditions: po
Procedure, shortened: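 Mice, six per group, dosed orally with test compound 1 h before morphine (20 mg/kg ip); Straub's tail reaction scored as index of morphine CNS stimulation.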

[4] = test system: Mus musculus; assay: Antifighting potency against the foot shock induced fighting behavior in mice on peroral administration; conditions: po

| Compound | inhibition in vivo at 25 mg/kg [1] [%] | inhibition in vivo at 25 mg/kg [2] [%] | ED50 [3] [mg/kg] | ED50 [4] [mg/kg] |
| --- | --- | --- | --- | --- |
| c1ccc(N2CCN(CCOc3ccc4c(c3)CCC4)CC2)cc1 | 0 | 17 | – | – |
| Clc1ccc(N2CCN(CCCCOc3ccc4c(c3)CCC4)CC2)cc1 | 31 | 33 | – | – |
| Fc1ccc(N2CCN(CCCCOc3ccc4c(c3)CCC4)CC2)cc1 | 70 | 100 | – | – |
| Fc1cc2c(cc1OCCCN1CCN(c3cccc(Cl)c3)CC1)CCC2 | 92 | 92 | – | – |
| Fc1ccc(N2CCN(CCCOc3cc4c(cc3F)CCC4)CC2)cc1 | 100 | 97 | – | – |
| Clc1cc(Cl)cc(N2CCN(CCCCOc3ccc4c(c3)CCC4)CC2)c1 | 0 | 0 | – | – |
| Fc1cc2c(cc1OCCCN1CCN(c3cccc(C(F)(F)F)c3)CC1)CCC2 | 0 | 20 | – | – |
| Clc1cc(Cl)cc(N2CCN(CCCOc3ccc4c(c3)CCC4)CC2)c1 | 0 | 0 | – | – |
| COc1ccc(N2CCN(CCCOc3ccc4c(c3)CCC4)CC2)cc1 | 60 | 37 | – | – |
| Cl.Cl.O=[N+]([O-])c1ccccc1N1CCN(CCCCOc2ccc3c(c2)CCC3)CC1 | 42 | 54 | 23 | 25.8 |
| Cc1cc2c(cc1OCCCN1CCN(c3ccc(F)cc3)CC1)CCC2 | 50 | 31 | – | – |
| FC(F)(F)c1cccc(N2CCN(CCCOc3ccc4c(c3)CCC4)CC2)c1 | 0 | 73 | – | – |
| O=[N+]([O-])c1ccc(N2CCN(CCCOc3ccc4c(c3)CCC4)CC2)cc1 | 0 | 26 | – | – |
| COc1ccccc1N1CCN(CCCOc2ccc3c(c2)CCC3)CC1 | 0 | 19 | – | – |
| COc1cc2c(cc1OCCCN1CCN(c3cccc(Cl)c3)CC1)CCC2.Cl.Cl.Cl | 67 | 98 | 11.3 | 15.9 |
| Oc1cc2c(cc1OCCCN1CCN(c3ccccc3)CC1)CCC2 | 17 | 0 | – | – |
| O=[N+]([O-])c1cc2c(cc1OCCCN1CCN(c3ccc(F)cc3)CC1)CCC2 | 58 | 28 | – | – |
| Fc1ccc(N2CCN(CCCOc3ccc4c(c3)C(c3ccccc3)CC4)CC2)cc1 (stereo not drawn) | 17 | 32 | – | – |
| Clc1cccc(N2CCN(CCCOc3ccc4c(c3)CCC4)CC2)c1 | 83 | 83 | – | – |
| Fc1ccc(N2CCN(CCOc3ccc4c(c3)CCC4)CC2)cc1 | 40 | 0 | – | – |
| c1ccc(N2CCN(CCCOc3cccc4c3CCC4)CC2)cc1 | 0 | 33 | – | – |
| c1ccc(C2CCc3ccc(OCCCN4CCN(c5ccccc5)CC4)cc32)cc1 (stereo not drawn) | 0 | 34 | – | – |
| Fc1cc2c(cc1OCCCCN1CCN(c3ccccc3)CC1)CCC2 | 33 | 79 | – | – |
| Clc1ccc(N2CCN(CCCOc3cc4c(cc3Cl)CCC4)CC2)cc1 | 33 | 36 | – | – |
| Cl.Cl.Cl.Fc1ccc(N2CCN(CCCOc3cc4c(cc3Cl)CCC4)CC2)cc1 | 83 | 100 | 11.5 | 14.3 |

| Compound | inhibition in vivo at 25 mg/kg [1] [%] | inhibition in vivo at 25 mg/kg [2] [%] | ED50 [3] [mg/kg] | ED50 [4] [mg/kg] |
| --- | --- | --- | --- | --- |
| CC(=O)c1ccc(N2CCN(CCCOc3ccc4c(c3)CCC4)CC2)cc1 | 13 | 0 | – | – |
| COc1ccc(N2CCN(CCCCOc3ccc4c(c3)CCC4)CC2)cc1 | 17 | 14 | – | – |
| O=[N+]([O-])c1ccccc1N1CCN(CCCOc2ccc3c(c2)CCC3)CC1 | 8 | 43 | – | – |
| Cl.Cl.FC(F)(F)c1cccc(N2CCN(CCCCOc3ccc4c(c3)CCC4)CC2)c1 | 8 | 100 | 12.5 | – |
| FC(F)(F)c1cccc(N2CCN(CCCCCOc3ccc4c(c3)CCC4)CC2)c1 | 33 | 66 | – | – |
| COc1cc2c(cc1OCCCN1CCN(c3ccccc3)CC1)CCC2 | 50 | 65 | – | – |
| Oc1cc2c(cc1OCCCN1CCN(c3ccc(F)cc3)CC1)CCC2 | 25 | 0 | – | – |
| COc1cc2c(cc1OCCCN1CCN(c3ccc(F)cc3)CC1)CCC2 | 100 | 100 | – | – |
| CCC1CCc2ccc(OCCCN3CCN(c4ccc(F)cc4)CC3)cc21 (stereo not drawn) | 67 | 44 | – | – |
| Fc1cccc(N2CCN(CCCCOc3ccc4c(c3)CCC4)CC2)c1 | 15 | 17 | – | – |
| Clc1ccccc1N1CCN(CCCOc2ccc3c(c2)CCC3)CC1 | 40 | 42 | – | – |
| Clc1ccc(N2CCN(CCCOc3ccc4c(c3)CCC4)CC2)cc1 | 43 | 58 | – | – |
| Cl.Cl.Fc1ccc(N2CCN(CCCCOc3cc4c(cc3F)CCC4)CC2)cc1 | 83 | 90 | 10.2 | 14.4 |
| O=[N+]([O-])c1ccc(N2CCN(CCCCOc3ccc4c(c3)CCC4)CC2)cc1 | 0 | 22 | – | – |
| Oc1cc2c(cc1OCCCN1CCN(c3cccc(Cl)c3)CC1)CCC2 | 0 | 29 | – | – |
| COc1ccccc1N1CCN(CCCCOc2ccc3c(c2)CCC3)CC1 | 33 | 42 | – | – |
| Clc1cccc(N2CCN(CCCCOc3ccc4c(c3)CCC4)CC2)c1 | 37 | 0 | – | – |
| Fc1cccc(N2CCN(CCCOc3ccc4c(c3)CCC4)CC2)c1 | 19 | 42 | – | – |
| Cl.Cl.Cl.Clc1cc2c(cc1OCCCN1CCN(c3ccccc3)CC1)CCC2 | 58 | 82 | 22 | 21 |
| Fc1ccc(N2CCN(CCCCCOc3ccc4c(c3)CCC4)CC2)cc1 | 58 | 71 | – | – |
| O=[N+]([O-])c1cc2c(cc1OCCCN1CCN(c3ccccc3)CC1)CCC2 | 67 | 24 | – | – |
| c1ccc(N2CCN(CCCCOc3ccc4c(c3)CCC4)CC2)cc1 | 75 | 50 | – | – |
| Fc1ccc(N2CCN(CCCOc3cccc4c3CCC4)CC2)cc1 | 5 | 25 | – | – |
| c1ccc(N2CCN(CCCCCOc3ccc4c(c3)CCC4)CC2)cc1 | 27 | 25 | – | – |
| Cl.Cl.Cl.Clc1ccccc1N1CCN(CCCCOc2ccc3c(c2)CCC3)CC1 | 85 | 42 | 30 | 14.5 |

Source: ChEMBL document CHEMBL1122329, “Synthesis and antianxiety activity of (omega-piperazinylalkoxy)indan derivatives” (J Med Chem, 1983)
